Measurements from ChEMBL document CHEMBL1140649, “Design, synthesis, and preliminary biological evaluation of a novel triazole analogue of ceramide” (Bioorg Med Chem Lett, 2007).
The source made the active and inactive calls. No cut-off for these calls is given here.

Columns and labels:
Format in all cases: functional, cell-based
Conditions in all cases: Homo sapiens
[1] = tested on: K562; test: Cytotoxicity against K562 cells assessed as cell survival by MTT assay
Procedure, shortened: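 Suspension leukemia cells seeded, 24 h, then 48 h treatment with compounds diluted from ethanol stock into medium. MTT added (final 500 µg/ml), 3 h at 37 °C. Medium removed, formazan dissolved in DMSO, absorbance at 570 nm. Survival relative to solvent-treated controls; EC50 (concentration giving 50% survival) by non-linear regression; minimum of three experiments.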

[2] = tested on: NCI-H358; test: Cytotoxicity against NCI-H358 cells assessed as cell survival by SRB assay
[3] = tested on: HCT-116; test: Cytotoxicity against HCT116 cells assessed as cell survival by SRB assay
[4] = tested on: K562; test: Induction of apoptosis in K562 cells assessed as DNA fragmentation after 18 hrs by agarose gel electrophoresis
Procedure, shortened: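 Cells in 100-mm dishes exposed to various concentrations for 18 h. Lysed in 50 mM Tris-HCl pH 7.5, 20 mM EDTA, 1% NP-40 for 5 min at 4 °C. SDS added (final 1%) for 1 h at 56 °C, then proteinase K (final 2.5 µg/µl) for 2 h at 37 °C. DNA precipitated with ammonium acetate (final 5 M) and ethanol. 5 µg run on 2% agarose gel.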

| SMILES | EC50 [1] [µM] | EC50 [2] [µM] | EC50 [3] [µM] | Activity [4] |
| --- | --- | --- | --- | --- |
| CCCCCCCCCCCCC/C=C/[C@@H](O)[C@H](CO)n1cc(CCCCCC)nn1 | 8.2 | 12.8 | 12.5 | – |
| CCCCCCCCCCCCCC[C@@H](O)[C@@H](O)[C@H](CO)n1cc(CCCCCCCCCCCCC)nn1 | > 50 | > 50 | > 50 | – |
| CCCCCCCCCCCCC/C=C/[C@@H](O)[C@H](CO)NC(C)=O | 35.1 | 19.6 | 24.5 | – |
| CCCCCCCCCCCCC/C=C/[C@@H](O)[C@H](CO)n1cc(CCC)nn1 | 13 | 15.7 | 16 | – |
| CCCCCCCCCCCCCC[C@@H](O)[C@@H](O)[C@H](CO)n1cc(CCC)nn1 | 14.9 | 13.2 | 13.9 | – |
| CCCCCCCCCCCCCCCCCCCCCCCCc1cn([C@@H](CO)[C@H](O)[C@H](O)CCCCCCCCCCCCCC)nn1 | > 50 | > 50 | > 50 | – |
| CCCCCCCCCCCCCC[C@@H](O)[C@@H](O)[C@H](CO)n1cc(CCCCCC)nn1 | 12.6 | 13.7 | 12 | – |
| CCCCCCCCCCCCCC[C@@H](O)[C@@H](O)[C@H](CO)n1cc(CCCC)nn1 | 14.5 | 12.9 | 12.9 | Active |
| CCCCCCCCCCCCC/C=C/[C@@H](O)[C@H](CO)n1cc(CCCCCCCCCCCCCCCCCCCCCCCC)nn1 | > 50 | > 50 | > 50 | – |
| CCCCCCCCCCCCC/C=C/[C@@H](O)[C@H](CO)n1cc(CCCC)nn1 | 12.3 | 13.6 | 12.9 | Active |
| CCCCCCCCCCCCC/C=C/[C@@H](O)[C@H](CO)n1cc(CCCCCCCCCCCCC)nn1 | > 50 | > 50 | > 50 | – |
